Compound activity as filed in PubChem BioAssay.
Most compounds without a hit are left out; they make up all but 5.1% or so of the library.
STAT1 inh: STAT1 signaling inhibitors, primary screen, cell-based, HTS, luciferase reporter; NIH 3T3 STAT1-luciferase reporter, IFN-gamma, luminescence; inhibition, % at 5.5 µM; actives 0.35% (n = 200,000); AID 920, 2007;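 active = inhibition above a set limit, the mean inhibition across all tested compounds plus 3 SD, cut at about 34% in these data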
STAT3 act-1: IL-6 driven STAT3 reporter potentiators, primary screen, U3A cells, luciferase, luminescence, MLSCN library; AID 871, 2007; actives 0.91% (n = 190,000); activation (% of control), % at 5.6 µM; IL-6 STAT3-luciferase reporter; 100% = signal with IL-6 EC80 alone;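 active = activation above the screen-wide mean of compound activation plus 3 SD, cut at about 130% in these data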
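Material: human U3A cells carrying STAT3-luciferase construct. Measured by: reporter luminescence signal. Timing: compound 1 h, then IL-6 6 h at 37 °C.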
STAT3 inh: IL-6 driven STAT3 reporter inhibitors, primary screen, U3A cells, luciferase, luminescence, MLSCN library | IL-6 STAT3-luciferase reporter; host cell line lacks STAT1 | inhibition, % at 5.5 µM | actives 0.89% (n = 190,000) | AID 862, 2007;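 active = inhibition above the mean inhibition across all screened compounds plus 3 SD, cut at about 44% in these data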
STAT1 act-1: STAT1 signaling activators, primary screen, cell-based, HTS, luciferase reporter | NIH 3T3 STAT1-luciferase reporter, IFN-gamma, luminescence; 100% = IFN-gamma alone, no compound | activation (% of control), % at 5.5 µM | actives 2.6% (n = 200,000) | AID 932, 2007;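 active = activation above the screen-wide mean activation plus 3 SD, cut at about 130% in these data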
APP 5'UTR act: activators of APP 5'UTR luciferase reporter, primary screen, SH-SY5Y cells. SH-SY5Y APP 5'UTR luciferase reporter, luminescence; zero percent = DMSO vehicle wells. activation, % at 2 µM. actives 1% (n = 190,000). AID 1276, 2008;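 active = activation above a set limit, based on mean plus 3 SD of controls, cut at about 140% in these data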
NF-kB neuron act: activators of NF-kB expression in neurons, primary screen, cell-based, HTS. human neuronal cells, NF-kB reporter expression; hits give high values. fold change at 12.5 µM. actives 1.6% (n = 190,000). AID 1239, 2008; in the data active = fold change above about 3.3
STAT3 act-2: STAT3 reporter potentiators, retest of hits, confirmation, U3A cells, luciferase, luminescence | shares compounds with STAT3 act-1 | IL-6 potentiation; U3A cells lack STAT1; 100 means same as IL-6 alone | potentiation (% of control), % at 5.7 µM | actives 64% (n = 1,200);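 active = percent activation of the STAT3 luciferase reporter above a set limit taken from the earlier primary screen, cut at about 130% in these data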
NFkB act 2: NF-kB reporter activators in human cells, counter-screen for STAT3 activator project; shares compounds with STAT3 act-1; NF-kappaB reporter activation; activation (% of control), % at 5.7 µM; actives 11% (n = 1,200); AID 1309, 2008; in the data active = activation above about 120%;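 note: reporter induced by TNF-alpha stimulation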
STAT1 act-2: STAT1 reporter activators, IFN-gamma induced, counter-screen for STAT3 activator project, cell-based, NIH 3T3, luciferase luminescence | actives 13% (n = 1,200) | AID 1318, 2008 | shares compounds with STAT3 act-1 | NIH 3T3 STAT1-luciferase reporter | activation (% of control), % at 5.7 µM;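 active = activation above the solvent-only control well mean plus 3 SD, set per screening run, cut at about 120% in these data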
Numbers stand for hits; i = inactive; nt = no result given.

SMILES	STAT1 inh	STAT3 act-1	STAT3 inh	STAT1 act-1	APP 5'UTR act	NF-kB neuron act	STAT3 act-2	NFkB act 2	STAT1 act-2
O=C(Nc1nnc(C2CC2)s1)c1ccco1	i	i	i	i	i	i	nt	nt	nt
Cc1cccc(C2c3[nH]c4ccccc4c3CCN2Cc2cnn(-c3ccc(F)cc3)c2)n1 (stereo not given)	i	149.6	i	i	i	i	152.2	i	i
Cc1nc(CS(=O)c2ccc(Cl)cc2)cc(NCc2ccc(Cl)cc2Cl)n1 (stereo not given)	i	i	i	i	i	i	nt	nt	nt
FC(F)(F)c1cccc(-c2ccn3ncnc3n2)c1	i	i	i	i	i	i	nt	nt	nt
COc1cc(/C=C2\SC(N)=NC2=O)ccc1OCC(=O)Nc1ccc(C)cc1	i	643	i	i	i	i	435	130	i
Cn1c(CNc2ccccc2O)nc2ccccc21	i	159	i	i	i	i	179	i	i
Cc1cc(CNC(=O)C(C)n2nc(C)c([N+](=O)[O-])c2C)c2ccccc2n1 (stereo not given)	i	i	i	i	i	i	nt	nt	nt
CN(C)CCCNC(CC(=O)Nc1cccc([N+](=O)[O-])c1)C(=O)O (stereo not given)	i	i	i	i	i	i	nt	nt	nt
CCN(CC)S(=O)(=O)c1cc(C(=O)OCC(=O)Nc2cccc(S(=O)(=O)N(C)C)c2)ccc1F	i	i	i	i	i	i	nt	nt	nt
Oc1cccc2ccc(/C=C/c3cccs3)nc12	i	148	i	i	148	i	189	121	i
Oc1ccc(Cl)cc1/C=C/c1ccc2cccc(O)c2n1	i	167	i	i	i	i	156	i	i
O=C(Nc1cccc(NC(=O)c2ccc3c(c2)OCO3)c1)c1ccccc1	i	i	i	i	i	i	nt	nt	nt
Cc1ccc(C)n1NC(=O)c1ccccc1O	i	153.2	i	i	i	i	151.4	i	i
CN1CCN(NC(=O)c2cccs2)CC1	i	i	i	i	i	i	nt	nt	nt
O=S(=O)(NCCC1=CCCCC1)c1cccc(S(=O)(=O)N2CCOCC2)c1	i	i	i	i	i	i	nt	nt	nt
Cc1ccccc1-c1cc(-c2ccccc2O)on1	i	168	i	i	197	9.7	184	i	i
CCOC(=O)c1c(C)nc(C)c(C(=O)OCC)c1-c1ccccc1	i	i	i	i	i	i	nt	nt	nt
CC(Sc1nc2ccccc2[nH]1)C(=O)O (stereo not given)	i	i	i	i	i	i	nt	nt	nt
COc1ccc(OC)c(NC(=O)c2[nH]c(C)c(C(C)=O)c2C)c1	i	151	i	i	i	i	152	i	i
COc1cc([N+](=O)[O-])c(C(=O)N2CCOCC2)c([N+](=O)[O-])c1	i	i	i	i	i	i	nt	nt	nt
O=C(O)/C=C/c1ccc([N+](=O)[O-])o1	i	i	i	i	i	i	nt	nt	nt
O=C(N/N=C\c1cccs1)c1ccccc1-n1cccc1	i	137.8	i	i	i	i	148.1	i	i
Cc1ccc(C)c(NC(=O)CN(C)C(=O)/C=C/c2ccco2)c1	i	i	i	i	i	i	nt	nt	nt
CCc1ccc(CNCCSc2nnnn2C)cc1	i	i	i	i	i	i	nt	nt	nt
CCC(C)C(=O)Nc1nc(C)c(-c2csc(Nc3ccc(Cl)cc3)n2)s1 (stereo not given)	i	138.8	i	i	i	i	i	i	i
SMILES	STAT1 inh	STAT3 act-1	STAT3 inh	STAT1 act-1	APP 5'UTR act	NF-kB neuron act	STAT3 act-2	NFkB act 2	STAT1 act-2
CCOC(=O)N1CCC(NC(=O)c2cc3c(-c4ccc(Cl)cc4)nn(C)c3s2)CC1	i	151.2	i	i	i	i	i	i	i
Oc1oc(-c2ccccc2)nc1C=Nc1cccc2ccccc12	i	144	i	i	i	i	i	i	i
Brc1ccc2ncnc(Nc3cccc4ccccc34)c2c1	i	147	i	i	i	i	163	i	i
COc1ccc(C2CC(=O)Oc3c2c(=O)n(C)c2ccccc32)c(OC)c1OC (stereo not given)	i	i	i	i	i	i	nt	nt	nt
Cc1ccc(NC(=O)CN2C(=O)NC(Cc3c[nH]c4ccccc34)C2=O)cc1S(=O)(=O)N1CCCCC1 (stereo not given)	i	i	i	i	i	i	nt	nt	nt
CC(=O)Nc1cccc(N/C=C(\C=O)c2nc3ccccc3o2)c1	i	171	i	i	i	i	176	i	i
Cc1nc2ccccc2c(=O)n1NC(=O)Cc1ccc([N+](=O)[O-])cc1	i	i	i	i	i	i	nt	nt	nt
Cc1ccc(-c2ccc(CCC(=O)O)n2NC(N)=S)cc1	i	i	i	i	i	i	nt	nt	nt
CC1=C(C(=O)OC2CCCC2)C(c2coc3ccccc3c2=O)C2=C(CCCC2=O)N1 (stereo not given)	i	137	i	i	i	i	i	i	i
CSc1nnc(-c2ccccc2SC)o1	i	i	i	i	i	i	nt	nt	nt
COc1cc2cc(CN(Cc3cccs3)C(=S)Nc3ccccc3)c(=O)[nH]c2cc1OC	i	i	i	i	i	i	nt	nt	nt
COc1ccc(CCn2cnc(=O)c(C#N)c2C)cc1OC	i	i	i	i	i	i	nt	nt	nt
c1ccc(-c2nnc(CN3CCCc4ccccc43)o2)cc1	i	145	i	i	i	i	i	i	i
Cc1ccc(Cn2ccc(-c3cnc(-c4ccccc4)s3)n2)cc1	i	i	i	i	i	i	nt	nt	nt
COC(=O)c1ccccc1NC1=C/C(=N\S(=O)(=O)c2cccs2)c2ccccc2C1=O	i	137	i	i	i	i	i	i	i
CCCCNC(=O)c1cc2c(-c3ccc(Cl)cc3)nn(C)c2s1	i	138.4	i	i	i	i	151.3	i	i
O=C/C(=C\Nc1ccccn1)c1nc2ccccc2o1	i	158	i	i	i	i	144	i	i
